The source of these data is ChEMBL document CHEMBL1141591, “Lipophilic modifications to dinucleoside polyphosphates and nucleotides that confer antagonist properties at the platelet P2Y12 receptor” (J Med Chem, 2008).

Broadly, the EC50 is the concentration that produces a half-maximal response.

Common to all, as to assay type: functional, cell-based
In assay [1] the target is T1, P2Y purinoceptor 2 (Homo sapiens, UniProt P41231). Briefly: Agonist activity at P2Y2 receptor expressed in human 1321 cells at 100 uM by calcium mobilization assay. The method in brief: (§1)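 1321N1 human astrocytoma cells expressing the recombinant receptor were loaded with Fluo-3 AM (2.5 µM final) for 60 min at 25 °C. Assay buffer: KCl 10, NaCl 118, CaCl2 2.5, MgCl2 1, HEPES 20, glucose 10 mM, pH 7.4. Cells were washed and then stimulated with compound. Intracellular calcium was read as the change in fluorescence (FLIPR). Values are EC50 in µM. SR means 5–20% of maximal response at the top concentration, usually 100 µM. NR means no response.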
T1 sequence (P41231 whole entry): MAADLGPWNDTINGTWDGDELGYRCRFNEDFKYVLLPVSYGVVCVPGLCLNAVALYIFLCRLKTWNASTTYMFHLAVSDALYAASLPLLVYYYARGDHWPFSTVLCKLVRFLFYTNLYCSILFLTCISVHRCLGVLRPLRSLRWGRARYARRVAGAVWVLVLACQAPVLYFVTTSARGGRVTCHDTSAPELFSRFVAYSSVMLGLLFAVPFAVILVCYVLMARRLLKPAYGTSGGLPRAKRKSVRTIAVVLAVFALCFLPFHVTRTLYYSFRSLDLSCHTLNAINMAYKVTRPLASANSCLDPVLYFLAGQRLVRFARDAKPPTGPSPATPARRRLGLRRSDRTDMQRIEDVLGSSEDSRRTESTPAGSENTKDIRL
In general terms: Calcium assays in cells follow changes in intracellular calcium, usually with a dye or a luminescent sensor.

A further assay concerns the target P2Y purinoceptor 1 (Homo sapiens, UniProt P47900). In words: Agonist activity at human recombinant P2Y1 receptor expressed in human 1321 cells at 100 uM by calcium mobilization assay. The method in brief:
as §1

The target of the next assay is P2Y purinoceptor 6 (Homo sapiens, UniProt Q15077). In words: Agonist activity at P2Y6 receptor expressed in human 1321 cells at 100 uM by calcium mobilization assay. The procedure, abridged: as §1
Sequence of P2Y purinoceptor 6 (Q15077 whole entry): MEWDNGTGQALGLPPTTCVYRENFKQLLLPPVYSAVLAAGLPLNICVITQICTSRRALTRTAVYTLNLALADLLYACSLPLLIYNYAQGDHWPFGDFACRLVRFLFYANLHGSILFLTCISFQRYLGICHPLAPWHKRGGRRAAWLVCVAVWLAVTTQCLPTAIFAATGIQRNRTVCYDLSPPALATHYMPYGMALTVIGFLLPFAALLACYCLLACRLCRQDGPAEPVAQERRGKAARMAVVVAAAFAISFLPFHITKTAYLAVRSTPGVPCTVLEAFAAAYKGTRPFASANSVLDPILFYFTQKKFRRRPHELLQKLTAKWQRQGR
For assay [2], the target named is T1, P2Y purinoceptor 2. Briefly: Agonist activity at P2Y2 receptor expressed in human 1321 cells by calcium mobilization assay.

Calls of active or inactive are those of the source. The calls are words filed in the database; no cut-off is given here. Some results are limits rather than exact numbers.

Sequence of P2Y purinoceptor 1 (P47900 whole entry): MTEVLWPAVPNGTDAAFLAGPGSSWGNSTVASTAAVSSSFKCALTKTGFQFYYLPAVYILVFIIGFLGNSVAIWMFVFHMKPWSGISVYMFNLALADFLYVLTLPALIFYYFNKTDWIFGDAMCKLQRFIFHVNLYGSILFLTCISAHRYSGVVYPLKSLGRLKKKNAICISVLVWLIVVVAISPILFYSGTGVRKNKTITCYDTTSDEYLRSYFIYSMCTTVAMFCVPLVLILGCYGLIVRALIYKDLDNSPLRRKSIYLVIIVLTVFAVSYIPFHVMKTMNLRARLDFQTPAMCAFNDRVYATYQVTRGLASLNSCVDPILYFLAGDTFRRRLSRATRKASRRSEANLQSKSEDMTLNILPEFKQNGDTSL

For the compound `O=c1ccn([C@@H]2O[C@H](COP(=O)(O)OP(=O)(O)OP(=O)(O)OP(=O)(O)OC[C@@H]3O[C@H](n4ccc(=O)[nH]c4=O)[C@H]4OC(/C=C/c5ccccc5)O[C@H]43)[C@H]3OC(/C=C/c4ccccc4)O[C@H]32)c(=O)[nH]1` (stereo in doubt; 25), the result on P2Y purinoceptor 2 [1] and at P2Y purinoceptor 1 was inactive. On P2Y purinoceptor 6, the Activity is more than 5%.

For `CCCCCCCC1O[C@@H]2[C@H](O1)[C@@H](COP(=O)(O)OP(=O)(O)OP(=O)(O)OP(=O)(O)OC[C@@H]1O[C@H](n3ccc(=O)[nH]c3=O)[C@H]3OC(CCCCCCC)O[C@H]31)O[C@H]2n1ccc(=O)[nH]c1=O` (stereo partly drawn), the result on P2Y purinoceptor 1 and on P2Y purinoceptor 6 was inactive.

In the case of `O=C(Nc1ccc(F)cc1)Nc1ccn([C@@H]2O[C@H](COP(=O)(O)OP(=O)(O)OP(=O)(O)OP(=O)(O)OC[C@@H]3O[C@H](n4ccc(=O)[nH]c4=O)[C@@H](O)[C@H]3O)[C@H]3O[C@@H](Cc4ccccc4)O[C@H]32)c(=O)n1`, the Activity on P2Y purinoceptor 2 [1] was more than 5%. Moreover, at P2Y purinoceptor 1, the outcome was inactive.

For the compound `Nc1ccn([C@@H]2O[C@H](COP(=O)(O)OP(=O)(O)OP(=O)(O)OP(=O)(O)OC[C@@H]3O[C@H](n4ccc(=O)[nH]c4=O)[C@H]4OC(Cc5ccccc5)O[C@H]43)[C@H]3OC(Cc4ccccc4)O[C@H]32)c(=O)n1` (stereo partly drawn), the outcome at P2Y purinoceptor 2 [1], on P2Y purinoceptor 1 and on P2Y purinoceptor 6 was inactive.

Consider `O=c1ccn([C@@H]2O[C@H](COP(=O)(O)OP(=O)(O)OP(=O)(O)OC[C@@H]3O[C@H](n4ccc(=O)[nH]c4=O)[C@H]4OC(Cc5ccccc5)O[C@H]43)[C@H]3OC(Cc4ccccc4)O[C@H]32)c(=O)[nH]1` (stereo partly drawn), for which the result at P2Y purinoceptor 2 [1], on P2Y purinoceptor 1 and on P2Y purinoceptor 6 was inactive.

With `O=C(Nc1ccc(F)cc1)Nc1ccn([C@@H]2O[C@H](COP(=O)(O)O)[C@H]3O[C@@H](Cc4ccccc4)O[C@H]32)c(=O)n1`, the outcome on P2Y purinoceptor 2 [1], at P2Y purinoceptor 1 and at P2Y purinoceptor 6 was inactive.

For the compound `O=c1ccn([C@@H]2O[C@H](COP(=O)(O)OP(=O)(O)OP(=O)(O)OP(=O)(O)OC[C@@H]3O[C@H](n4ccc(=O)[nH]c4=O)[C@@H](O)[C@H]3O)[C@H]3OC(C#Cc4ccccc4)O[C@H]32)c(=O)[nH]1` (stereo in doubt; 26), the result at P2Y purinoceptor 1 was inactive. The EC50 on P2Y purinoceptor 2 [2] was determined as 68 nM.

Consider `Nc1ncnc2c1ncn2[C@@H]1O[C@H](COP(=O)(O)OP(=O)(O)OP(=O)(O)OP(=O)(O)OC[C@@H]2O[C@H](n3cnc4c(N)ncnc43)[C@H]3OC(Cc4ccccc4)O[C@H]32)[C@H]2OC(Cc3ccccc3)O[C@H]21` (stereo partly drawn), for which the Activity on P2Y purinoceptor 2 [1] was more than 5%. Also, the result at P2Y purinoceptor 1 and on P2Y purinoceptor 6 was inactive.

Consider `O=C(Nc1ccc(F)cc1)Nc1ccn([C@@H]2O[C@H](COP(=O)(O)OP(=O)(O)OP(=O)(O)OP(=O)(O)OC[C@@H]3O[C@H](n4ccc(=O)[nH]c4=O)[C@H]4O[C@@H](Cc5ccccc5)O[C@H]43)[C@@H](O)[C@H]2O)c(=O)n1`, for which the result at P2Y purinoceptor 2 [1] and on P2Y purinoceptor 1 was inactive.

For the compound `O=C(Nc1ccc(F)cc1)Nc1ccn([C@@H]2O[C@H](COP(=O)(O)OP(=O)(O)OP(=O)(O)OP(=O)(O)OC[C@@H]3O[C@H](n4ccc(=O)[nH]c4=O)[C@H]4O[C@@H](Cc5ccccc5)O[C@H]43)[C@H]3O[C@@H](Cc4ccccc4)O[C@H]32)c(=O)n1`, the outcome at P2Y purinoceptor 2 [1], on P2Y purinoceptor 1 and at P2Y purinoceptor 6 was inactive.

As to `O=C(Nc1ccccc1)Nc1ncnc2c1ncn2[C@@H]1O[C@H](COP(=O)(O)OP(=O)(O)OP(=O)(O)OP(=O)(O)OC[C@@H]2O[C@H](n3cnc4c(NC(=O)Nc5ccccc5)ncnc43)[C@H]3O[C@@H](Cc4ccccc4)O[C@H]32)[C@H]2O[C@@H](Cc3ccccc3)O[C@H]21`, the result at P2Y purinoceptor 2 [1] and on P2Y purinoceptor 1 was inactive.
